Here are results for five molecules from ChEMBL document CHEMBL3228001, “Rigid congeners of dopamine based on octahydrobenzo[f]quinoline: peripheral and central effects” (1979).

In assay [1] the test system is Rattus norvegicus. Kind of assay: Dopaminergic activity in Sprague-Dawley rat assessed as hyperactivity up to 6.25 to 50 ug administered into nucleus accumbens. In kind it is functional, organism-based. A digest of the protocol:
(§1)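 Male Sprague-Dawley rats (250 ± 26 g) had guide cannulae implanted for bilateral injection into caudate-putamen and nucleus accumbens, and were used 10–14 days later. Nialamide 100 mg/kg ip was given 2 h before. Drug in N2-bubbled water (minimal DMF if needed), 1–2 µL over 60 s. Hyperactivity was read as photocell counts/5 min, stereotypy was scored, and cannula sites were checked histologically.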

Assay [2] relates to Rattus norvegicus. Kind of assay: Dopaminergic activity in Sprague-Dawley rat assessed as biting behavior up to 50 ug administered into nucleus accumbens. The class given is functional, organism-based. A digest of the protocol: as §1
The subject of assay [3] is Rattus norvegicus. Kind of assay: Dopaminergic activity in Sprague-Dawley rat assessed as hyperactivity behavior administered into nucleus caudate-putamen measured up to 25 ug from 30 to 45 mins to persisted up to 5 to 6 hrs. In kind it is functional, organism-based. A digest of the protocol:
as §1

Assay [4] concerns Rattus norvegicus. Put plainly: Dopaminergic activity in Sprague-Dawley rat assessed as hyperactivity up to 25 ug administered into caudate-putamen. In kind it is functional, organism-based. The essentials: as §1
The subject of assay [5] is Rattus norvegicus. Put plainly: Dopaminergic activity in Sprague-Dawley rat assessed as stereotyped behavior characterized by continous sniffing up to 25 ug administered into caudate-putamen. In kind it is functional, organism-based. The essentials:
as §1

For assay [6], the system named is Rattus norvegicus. Kind of assay: Dopaminergic activity in Sprague-Dawley rat assessed as stereotypic behavior administered into caudate-putamen measured up to 25 ug from 5 to 15 mins to persisted up to 5 to 6 hrs. The class given is functional, organism-based. The essentials:
as §1

Assay [7] relates to Rattus norvegicus. Put plainly: Dopaminergic activity in Sprague-Dawley rat assessed as stereotyped behavior characterized by sniffing and biting at 0.025 to 0.05 mg/kg, sc. The class given is functional, organism-based. A digest of the protocol:
(§2)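 Male Sprague-Dawley rats, groups of 10, were dosed sc in distilled water with 0.1% sodium metabisulfite, with solvent controls. Stereotyped sniffing and biting were scored as for intracerebral tests at 21 ± 2 °C between 08:00 and 18:00 h. Dose range runs from the threshold dose to the dose giving maximal response, in mg/kg sc.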

Assay [8] relates to Mus musculus. Kind of assay: Dopaminergic activity in albino mouse assessed as stereotyped behavior characterized by sniffing and biting at 1 to 2 mg/kg, sc. In kind it is functional, organism-based. A digest of the protocol:
(§3)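 Male albino mice (20–25 g, N = 10) were dosed sc in water containing 0.1% sodium metabisulfite and scored for stereotyped sniffing and biting. Dose range runs from the threshold dose to the dose giving maximal response, in mg/kg sc.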

Assay [9] concerns Mus musculus. Put plainly: Dopaminergic activity in albino mouse assessed as induction of climbing behavior at 0.025 to 1 mg/kg, sc. The class given is functional, organism-based. The essentials: (§4)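 Male albino mice (20–25 g, N = 10) were dosed sc in water with 0.1% sodium metabisulfite and placed in wire-mesh-lined cages. A mouse counted as climbing when holding the wire with all four paws. Measures: climbing index (% time climbing in the 30 min after the first climb) and maximum single-climb time. Doses run from threshold to maximal response.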

Assay [10] deals with Mus musculus. Put plainly: Dopaminergic activity in albino mouse assessed as induction of ipsilateral circling behavior at 0.5 to 2 mg/kg, sc. In kind it is functional, organism-based. A digest of the protocol: (§5)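 Male albino mice (30–35 g) received a unilateral caudate-putamen electrolesion (1.5 mA, 15 s) and 14 days of recovery. Only mice circling ≥7 ipsilateral revolutions/2 min after apomorphine HCl 1.0 mg/kg sc were kept, with a further 7 days of recovery. After sc dosing, complete revolutions in one direction were counted manually. Lesion sites were verified afterwards.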

Assay [11] relates to Mus musculus. Kind of assay: Dopaminergic activity in sc dosed albino mouse assessed as induction of ipsilateral circling behavior. In kind it is functional, organism-based. The essentials: as §5
The subject of assay [12] is Mus musculus. Put plainly: Dopaminergic activity in albino mouse assessed as induction of climbing behavior at 0.025 to 1 mg/kg, sc after 120 mins. In kind it is functional, organism-based. The essentials: as §4
For assay [13], the system named is Mus musculus. Put plainly: Dopaminergic activity in albino mouse assessed as induction of ipsilateral circling behavior at 0.5 to 2 mg/kg, sc after 120 mins. The class given is functional, organism-based. A digest of the protocol: as §5
In assay [14] the test system is Canis familiaris. Put plainly: Emetic activity in sc dosed dogs assessed as frequency of vomiting for 1 hr relative to apomorphine. The class given is functional, Canis lupus familiaris.
The nature of assay [15]: Induction of pecking activity in pigeons assessed as counts for 1 hr relative to apomorphine. In kind it is functional, Columbidae. A digest of the protocol: (§6)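 Pigeons were dosed im, with doses spaced at 0.3 log intervals, and pecks were counted over 1 h. Pecking after 1.63 µmol apomorphine hydrochloride was taken as the 100% response.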
For another assay, the system named is Felis catus. Kind of assay: Inhibition of electrical-stimulation of postganglionic cardioaccelerator nerve in iv dosed cat. In kind it is functional. The note with it: read-out: ID50 (the source's name). The essentials:
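Cats were anaesthetised with sodium pentobarbital 30 mg/kg and ventilated. The right postganglionic cardioaccelerator nerves were stimulated with bipolar electrodes (2 Hz, 5 ms pulses, supramaximal voltage, 20–30 s trains), and heart rate was read by cardiotachometer. Doses were spaced at 0.48 log intervals, and the dose inhibiting positive chronotropic responses by 50% was calculated.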

Assay [16] has as its system Rattus norvegicus. Put plainly: Dopaminergic activity in Sprague-Dawley rat assessed as stereotyped behavior characterized by periodic biting associated with sniffing administered into nucleus accumbens. In kind it is functional, organism-based. A digest of the protocol: as §1
The test system of assay [17] is Rattus norvegicus. Kind of assay: Dopaminergic activity in Sprague-Dawley rat assessed as locomotor and stereotypic behavior administered into nucleus accumbens measured up to 25 ug from 5 to 15 mins to persisted up to 5 to 6 hrs. The class given is functional, organism-based. A digest of the protocol: as §1
For assay [18], the system named is Mus musculus. Kind of assay: Dopaminergic activity in albino mouse assessed as stereotyped behavior characterized by sniffing and biting at 0.05 to 1 mg/kg, sc. The class given is functional, organism-based. A digest of the protocol:
as §3

In assay [19] the test system is Mus musculus. Put plainly: Dopaminergic activity in albino mouse assessed as induction of climbing behavior at 0.1 to 0.5 mg/kg, sc. In kind it is functional, organism-based. A digest of the protocol: as §4
The subject of assay [20] is Mus musculus. Kind of assay: Dopaminergic activity in albino mouse assessed as induction of ipsilateral circling behavior at 0.05 to 0.5 mg/kg, sc. The class given is functional, organism-based. The essentials:
as §5

The test system of assay [21] is Mus musculus. Kind of assay: Dopaminergic activity in albino mouse assessed as induction of climbing behavior at 0.5 mg/kg, sc up to 30 mins. In kind it is functional. The note with it: route subcutaneous. The essentials:
as §4

Assay [22] has as its system Mus musculus. Put plainly: Dopaminergic activity in albino mouse assessed as induction of climbing behavior at 0.1 to 0.5 mg/kg, sc after 120 mins. The class given is functional, organism-based. A digest of the protocol:
as §4

Assay [23] deals with Mus musculus. Put plainly: Dopaminergic activity in albino mouse assessed as induction of ipsilateral circling behavior at 0.05 to 0.5 mg/kg, sc after 120 mins. The class given is functional, organism-based. The essentials: as §5
For assay [24], the system named is Rattus norvegicus. Kind of assay: Dopaminergic activity in Sprague-Dawley rat assessed as stereotyped behavior characterized by continous sniffing up to 12.5 to 50 ug administered into nucleus accumbens. The class given is functional, organism-based. The essentials:
as §1

In assay [25] the test system is Rattus norvegicus. Kind of assay: Dopaminergic activity in Sprague-Dawley rat assessed as hyperactivity behavior administered into nucleus caudate-putamen measured up to 25 ug from 30 to 45 mins to persisted up to 3 hrs. In kind it is functional, organism-based. The essentials: as §1
In assay [26] the test system is Rattus norvegicus. Put plainly: Dopaminergic activity in Sprague-Dawley rat assessed as stereotypic behavior administered into caudate-putamen measured up to 25 ug from 5 to 15 mins to persisted up to 3 hrs. In kind it is functional, organism-based. The essentials:
as §1

Assay [27] relates to Rattus norvegicus. Put plainly: Dopaminergic activity in Sprague-Dawley rat assessed as stereotyped behavior characterized by sniffing and biting at up to 10 mg/kg, sc. The class given is functional, organism-based. Further details: dose 10 mg/kg. A digest of the protocol:
as §2

The subject of assay [28] is Mus musculus. Put plainly: Dopaminergic activity in albino mouse assessed as stereotyped behavior characterized by sniffing and biting at up to 10 mg/kg, sc. In kind it is functional, organism-based. Further details: dose 10 mg/kg. A digest of the protocol: as §3
Assay [29] concerns Mus musculus. Put plainly: Dopaminergic activity in albino mouse assessed as induction of climbing behavior up to 10 mg/kg, sc. Further details: dose 10 mg/kg. In kind it is functional, organism-based. A digest of the protocol:
as §4

The subject of assay [30] is Mus musculus. Kind of assay: Dopaminergic activity in albino mouse assessed as induction of ipsilateral circling behavior up to 10 mg/kg, sc. In kind it is functional, organism-based. Further details: dose 10 mg/kg. A digest of the protocol:
as §5

In assay [31] the test system is Canis familiaris. Kind of assay: Emetic activity in sc dosed dogs assessed as frequency of vomiting for 1 hr. In kind it is functional. As to conditions: Canis lupus familiaris. A digest of the protocol:
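At least five dogs per compound were dosed sc, with doses spaced at 0.3 log intervals. Vomiting frequency was recorded over 1 h.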

Assay [32] can be described thus: Induction of pecking activity in pigeons assessed as counts for 1 hr. The class given is functional. The note with it: Columbidae. The essentials:
as §6

Each structure is given as a SMILES string. Structures can show the parent of a compound that is named as a salt. Calls of active or inactive are those of the source.

On to `CCN1CCC[C@@H]2c3ccc(O)c(O)c3CC[C@H]21` (relative stereo), for which the outcome in the assay on Rattus norvegicus [1] was inactive. The outcome in the assay with Rattus norvegicus [2], in the assay on Rattus norvegicus [3], in the assay with Rattus norvegicus [4], in the assay on Rattus norvegicus [5], with Rattus norvegicus [6] and in the assay with Rattus norvegicus [7] was Active. The outcome with Mus musculus [8], in the assay with Mus musculus [9], in the assay on Mus musculus [10], with Mus musculus [12] and with Mus musculus [13] was Active. Besides, the Activity entry in the assay on Mus musculus [11] was “Dose-dependent effect”. Further, the “fold change (FC)” value in the assay with Canis familiaris [14] is listed as 4.9; in assay [15] it was 0.39. Further, in the assay on Felis catus, the ED50 was determined as 0.0005 µmol/kg.
`CCCN1CCC[C@@H]2c3ccc(O)c(O)c3CC[C@H]21` (relative stereo): the result in the assay with Rattus norvegicus [1], in the assay with Rattus norvegicus [16], with Rattus norvegicus [17], with Rattus norvegicus [3], with Rattus norvegicus [4] and with Rattus norvegicus [5] was Active. Moreover, the result with Rattus norvegicus [6], with Rattus norvegicus [7], in the assay on Mus musculus [18], in the assay on Mus musculus [19], in the assay with Mus musculus [20] and in the assay with Mus musculus [22] was Active. For the same molecule, in the assay on Mus musculus [23], the result was Active. Further, the Activity in the assay on Mus musculus [21] was greater than 90%; in the assay with Mus musculus [11] it was “Dose-dependent effect”. In addition, the “fold change (FC)” value with Canis familiaris [14] was 2.7; in assay [15], 0.32. Also, the ED50 with Felis catus was determined as 0.0003 µmol/kg.
`CCCN1CCC[C@@H]2c3ccc(O)c(O)c3CC[C@@H]21` (relative stereo): the result with Rattus norvegicus [1], with Rattus norvegicus [24], in the assay with Rattus norvegicus [4], in the assay on Rattus norvegicus [5], in the assay with Rattus norvegicus [27] and in the assay with Mus musculus [28] was inactive. Besides, the result with Mus musculus [29] and in the assay on Mus musculus [30] was inactive. Moreover, the outcome in the assay with Rattus norvegicus [25] and in the assay on Rattus norvegicus [26] was Active.
With `CN1CCc2cccc3c2[C@H]1Cc1ccc(O)c(O)c1-3` [APOMORPHINE HYDROCHLORIDE], the figures for the ED50 (in the assay on Canis familiaris [31]; in assay [32]) were 0.14 µmol/kg and 0.77 µmol/kg, respectively.
Consider `CN1CCc2cccc3c2[C@H]1Cc1ccc(O)c(O)c1-3` [APOMORPHINE], for which the ED50 with Felis catus worked out at 0.019 µmol/kg.
